This is a sample that favours compounds with a hit; in the whole collection about 1.2% have one here.
JNK3 blocker – inhibitors of human JNK3 kinase. P53779. purified JNK3 kinase activity, HTS. inhibition, % at 8 µM. 0.61% of 60,000 active. AID 746; in the data active means inhibition above about 17%
S1P1 ag-PAM – activates or potentiates agonism at human S1P1 receptor | P21453 | activation, % at 9.5 µM | S1P1 CRE-bla cells, forskolin, beta-lactamase FRET, potentiator mode; S1P1 agonist co-added at EC20, 2 nM; 100% = saturating reference agonist, 0% = basal | 0.57% of 56,000 active;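 active means activation above a cutoff set at the mean activation of all tested compounds plus 3 SD, cut at about 54% in these data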;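 further: forskolin at 4 µM as EC80 and the EC20 agonist is SEW2871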
Target sequence (P21453 whole entry, looked up): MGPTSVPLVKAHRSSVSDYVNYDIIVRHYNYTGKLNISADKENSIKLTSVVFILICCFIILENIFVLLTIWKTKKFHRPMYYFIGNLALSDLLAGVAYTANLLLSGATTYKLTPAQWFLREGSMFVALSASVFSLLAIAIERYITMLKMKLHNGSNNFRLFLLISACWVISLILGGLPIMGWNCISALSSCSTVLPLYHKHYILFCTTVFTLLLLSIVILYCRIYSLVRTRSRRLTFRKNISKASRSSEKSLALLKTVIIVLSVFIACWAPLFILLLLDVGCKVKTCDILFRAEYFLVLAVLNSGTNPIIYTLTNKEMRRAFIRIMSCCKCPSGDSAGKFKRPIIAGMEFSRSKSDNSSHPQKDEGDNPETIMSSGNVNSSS
ROCK2 blocker – blocks human Rho kinase 2 activity. inhibition, % at 6 µM. 0.35% of 60,000 active. purified ROCK2, Kinase-Glo ATP depletion luminescence. AID 604. O75116;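 active means inhibition above the screen-wide mean inhibition plus 3 SD, cut at about 18% in these data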
PKA inh – blocks human protein kinase A activity; 0.1% of 65,000 active; PKA Kemptide phosphorylation, Kinase-Glo ATP luminescence; inhibition, % at 6 µM; AID 524; P17612;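 active means inhibition above the screen-wide mean inhibition plus 3 SD, cut at about 21% in these data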
MMP-13 inhibitor – inhibitors of human MMP13; AID 570; 0.07% of 65,000 active; MMP-13 fTHP FRET cleavage, Mca fluorescence; P45452; inhibition, % at 4 µM;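 active means inhibition above the mean of compound-free control plate wells plus 3 SD, cut at about 14% in these data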
S1P3 agonist – activates the human S1P3 receptor | S1P3 NFAT-BLA reporter cells, agonism, FRET ratio; relative to 1 µM S1P, basal subtracted | activation, % at 4.5 µM | 0.1% of 60,000 active;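 active means activation above the screen-wide mean plus 3 SD, cut at about 4.5% in these data, passing the limit was not always enough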
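Benchmarks: high control 1 µM S1P / System: stable CHO line with human S1P3, Gα16, NFAT-BLA reporter / Dosing: single compound concentration, 4.5 µM final / Timing: 4 h compound at 37 °C, 2 h substrate at RT / Measured by: FRET β-lactamase substrate fluorescence, excitation 405 nm, 460/535 nm emission ratio, background-subtracted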
Numbers stand for hits; . = inactive; / = no result shown.

SMILES	JNK3 blocker	S1P1 ag-PAM	ROCK2 blocker	PKA inh	MMP-13 inhibitor	S1P3 agonist
CCOC(=O)C1=C(C)N(c2ccccc2)C(=O)C1CC(=O)O (configuration not stated)	.	.	.	.	.	.
COc1cccc2c(=O)c(C(=O)NCc3cccs3)c[nH]c12	37	.	.	.	.	.
COc1ccc(/C=N/n2c(N)nc3ccccc32)cc1OC	48	.	.	.	.	.
Cc1cccc(N2CCN(c3nnnn3-c3ccccc3)CC2C)c1 (configuration not stated)	/	/	/	.	.	/
COc1ccc(Cc2nc(-c3ccc(-n4cccc4)cc3)no2)cc1OC	.	66	.	.	.	.
COc1ccccc1-c1cc(C(=O)NCc2cccs2)no1	.	.	.	.	.	.
CCOC(=O)Cc1csc(NC(=O)c2cccs2)n1	.	/	.	.	.	.
Cc1cc(C)cc(-c2nc(-c3ccncc3)no2)c1	.	105	.	.	.	.
N=c1c(C(=O)NCc2ccco2)cc2c(=O)n3ccccc3nc2n1Cc1ccc(Cl)cc1	.	.	.	.	.	4.8
O=C(Nc1ccc(N2CCOCC2)c(Cl)c1)c1cccc(F)c1	.	88	.	.	.	.
Cc1[nH]c(=O)[nH]c1C(=O)CCCCC(=O)OCC(=O)Nc1ccccn1	43	.	.	.	.	.
N=c1c(C(=O)NCc2ccco2)cc2c(=O)n3ccccc3nc2n1Cc1ccccc1	.	.	.	.	.	.
N#Cc1cccc(NC(=O)NCCc2c[nH]c3ccccc23)c1	.	.	22	.	.	.
Cc1ccc(NC(=O)c2cc(-c3ccco3)on2)cc1C	.	72	.	.	.	.
CCN(C(=O)C1CCCCC1)c1nnc(-c2cccnc2)s1	.	99	.	.	.	.
CCN(C(=O)CCc1nc(-c2ccccc2F)no1)c1cc(OC)ccc1OC	.	.	.	.	.	.
Cc1ccc(Cn2ccc(NC(=O)c3cc(CC(C)C)on3)n2)cc1	.	.	.	.	.	.
COCc1nnc(NC(=O)c2ccc(NC(=O)C(C)C)cc2)s1	.	.	.	.	15	.
CCOc1ccc(-c2nc(-c3ccncc3)no2)cc1OCC	.	111	.	.	.	54
CCOC(=O)Cc1csc(NC(=O)c2ccc(Br)s2)n1	.	66	.	.	.	.
CCOC(=O)c1c(C)c(-c2ccccc2)n(CC(=O)N2CCCC2)c1C	.	.	.	.	.	.
Cc1cc(C(=O)N2CCN(C(c3ccccc3)c3ccccc3)CC2)no1	.	69	.	.	.	.
CC(C)c1nnc(NC(=O)CCC(=O)NCc2ccco2)s1	.	.	.	.	.	.
CC(C)n1c(=N)c(C(=O)NCCc2ccccc2)cc2c(=O)n3ccccc3nc21	.	.	.	.	.	6.3
Cc1cc(C(=O)Nc2sc(C)c(-c3ccc(F)cc3)c2C(N)=O)no1	.	102	.	.	.	.
SMILES	JNK3 blocker	S1P1 ag-PAM	ROCK2 blocker	PKA inh	MMP-13 inhibitor	S1P3 agonist
CCOc1cc(-c2nc(-c3ccncc3)no2)cc(OCC)c1OCC	.	.	.	.	.	.
OCCN1CCN(c2nc(-c3ccccc3)c3cc(Cl)ccc3n2)CC1	.	.	.	.	.	4.6
Cc1ccc(-c2ccc(CCC(=O)O)n2Cc2ccco2)cc1	/	/	/	.	.	/
Cc1cc(C(=O)N2CCN(c3ccccc3)CC2)no1	.	.	.	.	.	.
CCNc1nc(SC(C)C(=O)OC)nc(N2CCOCC2)n1 (configuration not stated)	/	/	/	.	.	/
CCOC(=O)CCCCC(=O)c1[nH]c(=O)[nH]c1CSc1nc2ccccc2[nH]1	.	.	.	.	.	.
O=C(CCCN1CCC(O)(c2ccc(Cl)cc2)CC1)c1ccc(F)cc1	.	.	.	.	.	.
CC1CCCCC1n1c(=S)[nH]c2ccccc2c1=O (configuration not stated)	/	/	/	.	.	/
CCCc1cc(C(=O)Nc2sc(C)c(CC)c2C#N)no1	.	74	.	.	.	.
COC(=O)c1cc2c(=O)n3ccccc3nc2n(C(C)C)c1=N	.	.	.	.	.	.
N#Cc1cc2c(nc1SCc1ccncc1)CCC2	.	.	58	.	.	.
CCC1CCCCN1C(=O)CSc1nnc(-c2c[nH]c3ccccc23)o1 (configuration not stated)	.	79	.	.	.	.
CCc1c(C)sc(NC(=O)c2cc(-c3ccco3)on2)c1C#N	.	92	.	.	.	.
CCc1c(C)sc(NC(=O)c2cc(C)on2)c1C#N	.	.	.	.	.	.
Cc1ccc(SCc2nc(-c3ccccc3)no2)cc1	.	.	.	.	.	.
COc1ccc(NC(=O)Cn2cccc2)cc1Cl	.	.	.	.	.	.
COC(=O)Cc1nnc(NC(=O)c2ccccc2)s1	.	.	.	.	.	.
N#Cc1c(-c2ccco2)nc(SCC(=O)Nc2cccc(Cl)c2)[nH]c1=O	25	.	.	.	.	.
COC(=O)c1sccc1NC(=O)c1ccc(OC)cc1	38	.	.	.	.	.
CCN(C(=O)c1c(OC)cccc1OC)c1nnc(-c2cccnc2)s1	.	.	.	.	.	.
Cc1ccc2nc3c(cc(C(=O)NCc4ccccc4)c(=N)n3CCCn3ccnc3)c(=O)n2c1	.	.	.	.	.	.
CCn1c(SCC(=O)Nc2nc3ccc(C)cc3s2)nc2c(c1=O)SC(C)C2 (configuration not stated)	.	55	.	.	.	.
CC1CCCC(C)N1C(=O)CSc1nnc(-c2c[nH]c3ccccc23)o1 (configuration not stated)	.	.	.	.	.	.
N#CCSc1nc2c(cc1C#N)CCCCCC2	.	.	.	.	.	.
Cc1cccn2c(=O)c3cc(C(=O)NC(C)c4ccccc4)c(=N)n(CCCn4ccnc4)c3nc12 (configuration not stated)	.	.	.	.	.	4.7
SMILES	JNK3 blocker	S1P1 ag-PAM	ROCK2 blocker	PKA inh	MMP-13 inhibitor	S1P3 agonist
COCCN1Cc2cccc(C(=O)NCc3ccc4c(c3)OCO4)c2C1=O	23	.	.	.	.	.
COC(=O)c1sccc1NC(=O)c1cccnc1	.	/	.	.	.	.
COc1ccc(Cc2nc(-c3ccc(-n4cccc4)cc3)no2)cc1	.	.	.	.	.	.
CCCSc1nc(N)cc(=O)[nH]1	.	.	.	.	.	.
O=C(CSc1nc2c(c(=O)[nH]1)CCC2)Nc1cccc(Cl)c1	.	.	.	.	.	.
Clc1ccc2nc(N3CCNCC3)nc(-c3ccccc3)c2c1	.	.	.	.	.	18
CCOc1ccc(-c2nc(-c3ccccc3)no2)cc1OCC	.	108	.	.	.	14
C=C(C)CC1Nc2ccccc2NC1CC(=C)C (configuration not stated)	.	/	.	.	.	.
Cc1ccc(CS(=O)(=O)CCC(=O)NCCN2CCCC2)cc1	.	.	.	.	.	.

From PubChem
